# Results as given in ChEMBL document CHEMBL3351380, “Antioxidant and antimicrobial studies on fused-ring pyrazolones and isoxazolones” (Bioorg Med Chem, 2014).
# Activity calls are given as the source filed them. The rule behind the calls is not given here.
# Legend:
# [1] = Antioxidant activity assessed as DPPH radical scavenging activity after 30 mins by spectrophotometry; type: physicochemical
# Outline: (§1)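 DPPH (0.51 mM in methanol) was mixed 1:1 by volume with the compound at several concentrations (100, 50, 25 … µg/mL range). Absorbance was read against a control, and % inhibition = (A0−As)/A0 ×100. Readings were taken at 30 min and 3 h, with ascorbic acid as the reference. Triplicate measurements.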
# Pseudomonas aeruginosa [2] = assay: Antimicrobial activity against Pseudomonas aeruginosa NCIMB 8295 assessed as zone of inhibition at 100 ug/ml by agar well diffusion method; type: functional
# Outline: (§2)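 For the agar well diffusion screen, samples at 100 µg/mL were made from a stock of 10 mg in 1 mL EtOH diluted 1:1 (v/v) with Mueller-Hinton medium. The zone of inhibition was scored as 5–10 mm poor, 10–15 moderate, 15–20 good and 20–25 very good. Gentamycin and nystatin were the reference drugs. Strains were confirmed at the University of Botswana microbiology laboratory.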
# Pseudomonas aeruginosa [3] = assay: Antimicrobial activity against Pseudomonas aeruginosa NCIMB 8295 by agar well diffusion method; type: functional
# [4] = Antioxidant activity assessed as DPPH radical scavenging activity after 3 hrs by spectrophotometry; type: physicochemical; outline: as §1
# Bacillus subtilis [5] = assay: Antimicrobial activity against Bacillus subtilis NCIB 3610 by agar well diffusion method; type: functional; details: subsp. subtilis str. NCIB 3610
# Candida albicans [6] = assay: Antifungal activity against Candida albicans by agar well diffusion method; type: functional
# Candida albicans [7] = assay: Antifungal activity against Candida albicans assessed as zone of inhibition at 100 ug/ml by agar well diffusion method; type: functional; outline: as §2
# Staphylococcus aureus [8] = assay: Antimicrobial activity against Staphylococcus aureus ATCC 25923 assessed as zone of inhibition at 100 ug/ml by agar well diffusion method; type: functional; details: for zone of inhibition at 100 µg/mL: read-out: IZ; outline: as §2
# Escherichia coli [9] = assay: Antimicrobial activity against Escherichia coli ATCC 8739 by agar well diffusion method; type: functional
# [10] = Antioxidant activity assessed as DPPH radical scavenging activity at 10 ug/ml after 3 hrs by spectrophotometry; type: physicochemical
# Bacillus subtilis [11] = assay: Antimicrobial activity against Bacillus subtilis NCIB 3610 assessed as zone of inhibition at 100 ug/ml by agar well diffusion method; type: functional; details: for Activity: subsp. subtilis str. NCIB 3610; outline: as §2
# Staphylococcus aureus [12] = assay: Antimicrobial activity against Staphylococcus aureus ATCC 25923 by agar well diffusion method; type: functional
# [13] = Metal chelating activity of the compound assessed as formation of iron complex after 20 mins by spectrophotometry; type: physicochemical
# Outline: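 Fe2+ chelation was measured by disruption of the o-phenanthroline–Fe2+ complex. O-phenanthroline (0.05% in methanol) and FeCl2 (0.1%) were mixed with the sample at various concentrations and held at room temperature for 20 min, then read at 510 nm. EDTA was the standard chelator. % chelation = (Acontrol−Asample)/Acontrol ×100, and IC50 came from plots of % chelation versus concentration. Triplicates.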
# Escherichia coli [14] = assay: Antimicrobial activity against Escherichia coli ATCC 8739 assessed as zone of inhibition at 100 ug/ml by agar well diffusion method; type: functional; outline: as §2
IC50 [1] [µg/mL],MIC (Pseudomonas aeruginosa [3]),IC50 [4] [µg/mL],MIC (Bacillus subtilis [5]),MIC (Candida albicans [6]),MIC (Escherichia coli [9]),inhibition (INH) [10] [%],MIC (Staphylococcus aureus [12]),IC50 [13] [µg/mL],SMILES,Activity (Pseudomonas aeruginosa [2]),zone of inhibition at 100 µg/mL (Candida albicans [7]; read-out: IZ) [mm],zone of inhibition at 100 µg/mL (Staphylococcus aureus [8]) [mm],Activity (Bacillus subtilis [11]),Activity (Escherichia coli [14]),Activity (Candida albicans [7]),Activity (Staphylococcus aureus [8]),"zone of inhibition at 100 µg/mL (Bacillus subtilis [11]; subsp. subtilis str. NCIB 3610, read-out: IZ) [mm]"
55.88,inactive,30.23,inactive,2.5 µg/mL,inactive,> 40,2.5 µg/mL,80.91,O=C1NN=C2C=C(c3ccc(O)cc3)CC(c3cccc([N+](=O)[O-])c3)C12 (stereo not drawn),inactive,11,11,inactive,inactive,,,
409.1,inactive,409.1,inactive,inactive,inactive,,inactive,1148.57,CCOC(=O)C1C(=O)C=C(c2ccc(Br)cc2)CC1c1cccc([N+](=O)[O-])c1 (stereo not drawn),inactive,,,inactive,inactive,inactive,inactive,
165.21,inactive,143.6,inactive,inactive,inactive,,inactive,1028.57,CCOC(=O)C1C(=O)C=C(c2ccccc2)CC1c1cccc([N+](=O)[O-])c1 (stereo not drawn),inactive,,,inactive,inactive,inactive,inactive,
98.53,inactive,59.5,2.5 µg/mL,inactive,inactive,,2.5 µg/mL,93.04,O=C1NN=C2C=C(c3ccccc3)CC(c3cccc([N+](=O)[O-])c3)C12 (stereo not drawn),inactive,,12,,inactive,inactive,,13
